≈ marks a conversion by molar mass, not a printed value.
What was measured:
L1210 [1] = experiment: Increase in life span at the dose of 2.5 (mg/kg/day); assay type: functional, Mus musculus
P388 [2] = experiment: Cytotoxicity against P388 leukemia; assay type: functional, cell-based; settings: Mus musculus
[3] = Inhibition of DNA topoisomerase II from rat liver measured as 50% reduction in the amount of minicircle DNA relative to the control
Tubulin = Tubulin (Bos taurus, UniProt Q6B856+Q862L2+Q862F3); experiment: Drug concentration needed to produce a 50% reduction of bovine brain tubulin polymerization relative to the control
L1210 [4] = experiment: Antitumor activity in vivo expressed as the percentage increase in life span at the dose of 40 (mg/kg/day); assay type: functional, Mus musculus
L1210 [5] = experiment: The number of mice survived for 30 days at the dose of 40 (mg/kg/day); assay type: functional, Mus musculus
L1210 [6] = experiment: The number of mice survived for 30 days at the dose of 20 (mg/kg/day); assay type: functional, Mus musculus
L1210 [7] = experiment: Antitumor activity in vivo expressed as the percentage increase in life span at the dose of 20 (mg/kg/day); assay type: functional, Mus musculus
L1210 [8] = experiment: The number of mice survived for 30 days; assay type: functional, Mus musculus
[9] = test system: Lewis lung carcinoma cell line; experiment: Percentage inhibition of tumor growth at the lewis lung dose of 12 (mg/kg/ day); (p<0.01); assay type: functional, Mus musculus
Procedure, shortened: (§1)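 Lewis lung carcinoma fragments (2 mm3) implanted sc into male BDF1 mice (5 weeks) on day 0. Compound given iv on days 4–8, in saline or saline with 3.5% DMSO and 6.5% Tween 80. Seven mice per group, 10 controls. Percent inhibition from mean tumour weight versus control on day 17; p<0.05, 0.01 or 0.001 versus control.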

[10] = test system: Lewis lung carcinoma cell line; experiment: Antitumor activity in vivo expressed as the percentage increase in life span at the dose of 12 (mg/kg/day); (p<0.001); assay type: functional, Mus musculus
[11] = test system: Lewis lung carcinoma cell line; experiment: Mean body weight change at the dose of 4 (mg/kg/day); assay type: functional, Mus musculus
Procedure, shortened: (§2)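 Male BDF1 mice (5 weeks) given 3.2 x 10^5 Lewis lung carcinoma cells iv on day 0, then dosed iv on days 1–5. Seven mice per group, 14 controls. Mean body weight change (g) taken from day 0 to day 6.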

[12] = test system: Lewis lung carcinoma cell line; experiment: Antitumor activity in vivo expressed as the percentage increase in life span at the dose of 2.32 (mg/kg/day); (p<0.005); assay type: functional, Mus musculus
[13] = test system: Lewis lung carcinoma cell line; experiment: Mean body weight change at the dose of 12 (mg/kg/day); assay type: functional, Mus musculus; procedure, shortened: as §2
ACHN = experiment: Inhibition of growth of renal cancer ACHN cell line; assay type: functional; settings: Homo sapiens, read-out: ED50 (the source's name)
Procedure, shortened: (§3)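 Human tumour cell lines plated and grown 24 h in a CO2 incubator, then exposed to compound for 96 or 4 h. Cells counted by hemocytometer. IC50 is the concentration giving 50% reduction in cell number versus untreated control.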

[14] = test system: Lewis lung carcinoma cell line; experiment: Mean body weight change at the dose of 21 (mg/kg/day); assay type: functional, Mus musculus; procedure, shortened: as §2
[15] = Inhibition of growth of hepatoma HLF cell line; assay type: functional; settings: Homo sapiens, read-out: ED50 (the source's name)
Procedure, shortened: (§4)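 Cells were seeded and cultured for 24 h, then exposed to drug for 96 or 4 h. Cells were counted by hemocytometer. IC50 is the concentration giving a 50% reduction in cell number relative to control.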

[16] = test system: Lewis lung carcinoma cell line; experiment: Antitumor activity in vivo expressed as the percentage increase in life span at the dose of 7 (mg/kg/day); (p<0.001); assay type: functional, Mus musculus
[17] = test system: Lewis lung carcinoma cell line; experiment: Mean body weight change at the dose of 7 (mg/kg/day); assay type: functional, Mus musculus; procedure, shortened: as §2
P388 [18] = experiment: Increased life span at the P388 dose of 2.3 (mg/kg/day); assay type: functional, Mus musculus
Procedure, shortened: (§5)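 P388 leukaemia, 1 × 10^6 cells given sc to male CDF1 mice (5 weeks old) on day 0. Drug was dosed iv on days 1–5 in saline with 3.5% DMSO and 6.5% Tween 80. Groups had 7 mice; controls had 10. ILS was calculated from mean survival time of treated versus control mice, excluding 30-day survivors.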

[19] = Inhibition of growth of lung non-small cell carcinoma PC-7 cell line; assay type: functional; settings: Homo sapiens, read-out: ED50 (the source's name); procedure, shortened: as §4
[20] = test system: Lewis lung carcinoma cell line; experiment: Antitumor activity in vivo expressed as the percentage increase in life span at the dose of 21 (mg/kg/day); (p<0.005); assay type: functional, Mus musculus
[21] = Inhibition of growth of renal cancer G-402 cell line; assay type: functional; settings: Homo sapiens, read-out: ED50 (the source's name); procedure, shortened: as §3
COLO 320DM = experiment: Inhibition of growth of colon carcinoma COLO 320DM; assay type: functional; settings: Homo sapiens, read-out: ED50 (the source's name); procedure, shortened: as §4
SBC-3 = experiment: Inhibition of growth of lung small cell carcinoma SBC-3 cell line; assay type: functional; settings: Homo sapiens, read-out: ED50 (the source's name); procedure, shortened: as §3
P388 [22] = experiment: Increased life span at the P388 dose of 7 (mg/kg/day); assay type: functional, Mus musculus; procedure, shortened: as §5
L1210 [23] = experiment: Antitumor activity in vivo expressed as the percentage increase in life span at the dose of 10 (mg/kg/day); assay type: functional, Mus musculus
[24] = test system: Lewis lung carcinoma cell line; experiment: Mean body weight change at the dose of 2.3 (mg/kg/day); assay type: functional, Mus musculus; procedure, shortened: as §2
[25] = Inhibition of growth of lung small cell carcinoma RERF-LC-MA cell line; assay type: functional; settings: Homo sapiens; read-out: ED50 (the source's name); procedure, shortened: as §4
[26] = Inhibition of growth of colon carcinoma COLO 2-1 cell line; assay type: functional; settings: Homo sapiens, read-out: ED50 (the source's name); procedure, shortened: as §4
[27] = test system: Lewis lung carcinoma cell line; experiment: Antitumor activity in vivo expressed as the percentage increase in life span at the dose of 4 (mg/kg/day); (p<0.001); assay type: functional, Mus musculus
[28] = test system: Lewis lung carcinoma cell line; experiment: Percentage inhibition of tumor growth at the lewis lung dose of 7 (mg/kg/day); (p<0.05); assay type: functional, Mus musculus; procedure, shortened: as §1
Homo sapiens = organism: Homo sapiens; experiment: Inhibition of growth of hepatoma HLE cell line; assay type: functional; settings: read-out: ED50 (the source's name); procedure, shortened: as §4
P388 [29] = experiment: Increased life span at the P388 dose of 4 (mg/kg/day); assay type: functional, Mus musculus; procedure, shortened: as §5
A549 = experiment: Inhibition of growth of lung non-small cell carcinoma A-549 cell line; assay type: functional; settings: Homo sapiens, read-out: ED50 (the source's name); procedure, shortened: as §4

SMILES: COc1cc([C@@H]2c3cc4c(cc3[C@@H](CCN(C)C)C3COC(=O)[C@@H]32)OCO4)cc(OC)c1O.Cl (stereo partly drawn)
- ILS max (L1210 [1]): 67%
- IC50 (P388 [2]): 60 nM
- IC50 [3]: 36.7 µM
- IC50 (Tubulin): > 100 µM

SMILES: COc1cc([C@@H]2c3cc4c(cc3[C@@H](CCN(C)N(C)C)C3COC(=O)[C@@H]32)OCO4)cc(OC)c1O.Cl (stereo partly drawn)
- ILS max (L1210 [4]): 74%
- Survivors (L1210 [5]): 6
- IC50 (P388 [2]): 20 nM
- IC50 [3]: 58.3 µM
- IC50 (Tubulin): > 100 µM

SMILES: CCCCCCN(C)CC[C@@H]1c2cc3c(cc2[C@@H](c2cc(OC)c(O)c(OC)c2)[C@H]2C(=O)OCC12)OCO3.Cl (stereo partly drawn)
- Survivors (L1210 [6]): 6
- ILS max (L1210 [7]): 106%
- IC50 (P388 [2]): 19 nM
- IC50 [3]: 61.4 µM
- IC50 (Tubulin): > 167 µM

SMILES: COc1cc([C@@H]2c3cc4c(cc3[C@@H](O[C@@H]3O[C@@H]5CO[C@@H](C)O[C@H]5[C@H](O)[C@H]3O)[C@H]3COC(=O)[C@H]23)OCO4)cc(OC)c1O [ETOPOSIDE]
- Survivors (L1210 [8]): 3
- Inhibition [9]: 60%
- ILS max [10]: 81%
- bwc [11]: -0.4 g
- ILS max [12]: 17%
- bwc [13]: -2.6 g
- EC50 (ACHN): 13 µg/mL (≈ 22.1 µM)
- bwc [14]: -3.8 g
- EC50 [15]: 19 µg/mL (≈ 32.3 µM)
- ILS max [16]: 21%
- bwc [17]: -0.8 g
- ILS max (P388 [18]): 151%
- EC50 [19]: 35 µg/mL (≈ 59.5 µM)
- IC50 (P388 [2]): 10 nM
- ILS max [20]: 91%
- EC50 [21]: 4.8 µg/mL (≈ 8.16 µM)
- IC50 [3]: 59.2 µM
- EC50 (COLO 320DM): 14 µg/mL (≈ 23.8 µM)
- EC50 (SBC-3): 1.6 µg/mL (≈ 2.72 µM)
- ILS max (P388 [22]): 226%
- ILS max (L1210 [23]): 102%
- bwc [24]: 0 g
- EC50 [25]: > 59 µg/mL
- EC50 [26]: 59 µg/mL (≈ 100 µM)
- ILS max [27]: 24%
- Inhibition [28]: 39%
- EC50 (Homo sapiens): 1.5 µg/mL (≈ 2.55 µM)
- ILS max (P388 [29]): 196%
- EC50 (A549): 2.9 µg/mL (≈ 4.93 µM)

Reference: ChEMBL document CHEMBL1127046, “Antitumor agents. 3. Synthesis and biological activity of 4 beta-alkyl derivatives containing hydroxy, amino, and amido groups of 4'-O-demethyl-4-desoxypodophyllotoxin as antitumor agents” (J Med Chem, 1993)
